Test results: ChEMBL document CHEMBL4842330, “New nimesulide derivatives with amide/sulfonamide moieties: Selective COX-2 inhibition and antitumor effects” (Eur J Med Chem, 2021)
Calls of active or inactive are those of the source. The calls are words filed in the database; no cut-off is given here.

Assays:
RAW264.7 [1] = assay: Inhibition of LPS-induced NO release in mouse RAW264.7 cells at 20 uM when treated with compound and LPS simultaneously measured after 24 hrs by Griess reagent based assay relative to control; assay type: functional
In short: (§1)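 RAW264.7 cells were plated at 4 × 10⁵ cells/mL in phenol-free medium and left 24 h. They then received compound together with LPS (1 µg/mL) for 24 h. Nitrite in supernatants was measured by the Griess reaction and normalised to BCA total protein of viable cells. 1400W at 20 µM served as positive control.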

MCF7 [2] = assay: Cytotoxicity against human MCF7 cells assessed as cell viability at 100 uM after 48 hrs by MTT assay relative to control; assay type: functional; settings: read-out: Activity
In short: (§2)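 Cells in exponential growth were seeded at 5 × 10⁴ cells/mL, held 24 h at 37 °C, then exposed to compound for 48 h. MTT was added to 1 mg/mL final for 2 h. Formazan was dissolved in DMSO and read at 570 nm, with 620 nm background subtraction. Final DMSO ≤1.0%; viability reported as percentage of control.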

THP-1 [3] = assay: Antiinflammatory activity in LPS-stimulated human THP-1 cells assessed as suppression of PGE2 release at 100 uM incubated for 24 hrs by ELISA relative to control; assay type: functional
In short: (§3)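 THP-1 monocytes were differentiated with PMA (10 ng/mL, 24 h) and rested 24 h PMA-free. They were then given compound alongside 1 µg/mL LPS for 24 h. PGE₂ in supernatants was measured by ELISA and normalised to the BCA total protein of viable cells. Final DMSO ≤1.0%; at least three independent biological replicates.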

THP-1 [4] = assay: Antiinflammatory activity in LPS-stimulated human THP-1 cells assessed as suppression of PGE2 release at 50 uM incubated for 24 hrs by ELISA relative to control; assay type: functional; in short: as §3
[5] = target: COX-1 (Prostaglandin G/H synthase 1) (Homo sapiens, UniProt P23219); assay: Inhibition of human recombinant COX-1 at 10 uM using arachidonic acid as substrate preincubated for 10 mins followed by substrate addition relative to control; settings: recombinant COX-1, probe arachidonic acid
COX-1 (Prostaglandin G/H synthase 1), sequence (P23219 whole entry): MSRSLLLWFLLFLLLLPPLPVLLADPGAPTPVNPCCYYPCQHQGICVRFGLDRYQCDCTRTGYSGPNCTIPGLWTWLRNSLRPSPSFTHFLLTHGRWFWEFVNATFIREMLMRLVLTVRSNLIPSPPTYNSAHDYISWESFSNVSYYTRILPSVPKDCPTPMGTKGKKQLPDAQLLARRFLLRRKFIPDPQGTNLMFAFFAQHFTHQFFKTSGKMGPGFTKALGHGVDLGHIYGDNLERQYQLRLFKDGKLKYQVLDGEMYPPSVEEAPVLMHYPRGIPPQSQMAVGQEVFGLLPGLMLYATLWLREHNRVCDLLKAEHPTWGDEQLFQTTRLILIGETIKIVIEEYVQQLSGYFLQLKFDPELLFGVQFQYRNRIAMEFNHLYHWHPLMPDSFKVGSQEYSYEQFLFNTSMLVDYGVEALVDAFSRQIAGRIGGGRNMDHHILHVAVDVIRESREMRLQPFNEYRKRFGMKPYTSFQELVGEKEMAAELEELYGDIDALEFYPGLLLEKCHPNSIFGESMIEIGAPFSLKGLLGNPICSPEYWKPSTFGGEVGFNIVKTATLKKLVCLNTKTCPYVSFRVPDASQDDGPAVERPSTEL

PC-3 [6] = assay: Cytotoxicity against human PC-3 cells assessed as cell viability at 100 uM after 48 hrs by MTT assay relative to control; assay type: functional; settings: read-out: Activity; in short: as §2
[7] = Inhibition of LPS-induced TNF alpha mRNA expression in mouse RAW264.7 cells at 20 uM by RT-qPCR analysis relative to control; assay type: functional
In short: (§4)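 RAW264.7 cells were kept in high-glucose DMEM with 10% FBS. They were treated with compound alongside LPS stimulation. iNOS, TNF-α and IL-1β mRNA were quantified by qPCR using TaqMan probes, with β-actin as housekeeping gene, and expressed relative to LPS control. Final DMSO ≤1.0%.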

[8] = Inhibition of LPS-induced IL-1 beta mRNA expression in mouse RAW264.7 cells at 20 uM by RT-qPCR analysis relative to control; assay type: functional; in short: as §4
RAW264.7 [9] = assay: Inhibition of LPS-induced NO release in mouse RAW264.7 cells at 50 uM when treated with compound and LPS simultaneously measured after 24 hrs by Griess reagent based assay relative to control; assay type: functional; in short: as §1
[10] = target: T1, Prostaglandin G/H synthase 2 (Homo sapiens) (UniProt P35354); assay: Inhibition of human recombinant COX-2 at 1 uM using arachidonic acid as substrate preincubated for 10 mins followed by substrate addition relative to control
T1 sequence (whole entry): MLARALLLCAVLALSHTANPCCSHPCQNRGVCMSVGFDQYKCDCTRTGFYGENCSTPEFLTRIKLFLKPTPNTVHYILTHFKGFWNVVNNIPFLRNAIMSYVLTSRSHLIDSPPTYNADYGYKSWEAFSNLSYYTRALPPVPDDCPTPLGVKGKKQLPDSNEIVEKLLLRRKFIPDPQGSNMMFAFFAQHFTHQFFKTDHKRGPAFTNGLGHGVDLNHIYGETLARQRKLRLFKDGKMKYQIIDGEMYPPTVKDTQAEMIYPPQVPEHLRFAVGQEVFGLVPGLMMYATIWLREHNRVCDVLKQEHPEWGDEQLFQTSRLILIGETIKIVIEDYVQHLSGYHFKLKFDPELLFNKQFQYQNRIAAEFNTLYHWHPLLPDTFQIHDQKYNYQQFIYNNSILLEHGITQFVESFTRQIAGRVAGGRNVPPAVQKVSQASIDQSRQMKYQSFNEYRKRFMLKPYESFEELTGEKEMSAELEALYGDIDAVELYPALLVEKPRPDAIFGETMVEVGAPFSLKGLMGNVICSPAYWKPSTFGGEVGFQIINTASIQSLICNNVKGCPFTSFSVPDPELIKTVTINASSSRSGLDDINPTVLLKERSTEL

THP-1 [11] = assay: Antiinflammatory activity in LPS-stimulated human THP-1 cells assessed as suppression of COX-2 mRNA expression at 50 uM incubated for 24 hrs by ELISA relative to control; assay type: functional; settings: in the assay text read “by qPCR” for “by ELISA”
In short: (§5)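 THP-1 monocytes plated at 1 × 10⁶ cells/mL, differentiated with 10 ng/mL PMA for 24 h, then rested 24 h in PMA-free medium. Cells were treated with compound and LPS stimulation. COX mRNA was quantified by qPCR with TaqMan probes against β-actin as housekeeping gene. Compound stocks in DMSO, final DMSO ≤1.0%.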

THP-1 [12] = assay: Antiinflammatory activity in LPS-stimulated human THP-1 cells assessed as suppression of COX-2 mRNA expression at 100 uM incubated for 24 hrs by ELISA relative to control; assay type: functional; settings: in the assay text read “by qPCR” for “by ELISA”; in short: as §5
[13] = Inhibition of LPS-induced IL-1 beta mRNA expression in mouse RAW264.7 cells at 50 uM by RT-qPCR analysis relative to control; assay type: functional; in short: as §4
[14] = Inhibition of LPS-induced TNF alpha mRNA expression in mouse RAW264.7 cells at 50 uM by RT-qPCR analysis relative to control; assay type: functional; in short: as §4
HT-29 [15] = assay: Cytotoxicity against human HT-29 cells assessed as cell viability at 100 uM after 48 hrs by MTT assay relative to control; assay type: functional; settings: read-out: Activity; in short: as §2
[16] = Inhibition of LPS-induced iNOS mRNA expression in mouse RAW264.7 cells assessed as downregulation of iNOS mRNA expression at 20 uM by RT-qPCR analysis relative to control; assay type: functional; in short: as §4
RAW264.7 [17] = assay: Inhibition of LPS-induced iNOS mRNA expression in mouse RAW264.7 cells assessed as downregulation of iNOS mRNA expression at 50 uM by RT-qPCR analysis relative to control; assay type: functional, cell-based; in short: as §4
HUVEC = assay: Cytotoxicity against human HUVEC cells assessed as inhibition of cell growth after 48 hrs by SRB assay; assay type: cell-based
In short: (§6)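 Cells seeded at 5 × 10⁴ cells/mL were held 24 h, then treated 48 h across final concentrations of 0–200 µM. They were fixed with 10% TCA for 1 h at 4 °C and stained with 0.04% SRB for 30 min. Bound dye was washed with 1% acetic acid, solubilised in 10 mM Tris base (pH 10.5) and read at 565 nm. IC50 derived from concentration–response curves.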

MCF7 [18] = assay: Induction of apoptosis in human MCF7 cells assessed as downregulation of Bcl-2 protein expression at 10 to 25 uM measured after 24 hrs by Western blot analysis; settings: dose 10-25 µM
MCF7 [19] = assay: Cytotoxicity against human MCF7 cells assessed as inhibition of cell growth after 48 hrs by SRB assay; assay type: functional, cell-based; settings: MCF7, 48 h; in short: as §6
MCF7 [20] = assay: Induction of apoptosis in human MCF7 cells assessed as upregulation of BAX protein expression measured after 24 hrs by Western blot analysis; assay type: functional, cell-based
In short: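 MCF-7 cells seeded at 1 × 10⁶ cells/mL were exposed to compound for 24 h and lysed in RIPA buffer. Lysates were quantified by BCA, equally loaded, and run on a 12% SDS gel with 4% stacking gel. Blots were probed at 4 °C for BAX, BCL-2 and β-actin, then with HRP secondary, and detected by chemiluminescence. Band densitometry reported as relative change versus control.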

MCF7 [21] = assay: Induction of apoptosis in human MCF7 cells assessed as increase in BAX/Bcl-2 ratio at 10 to 25 uM measured after 24 hrs by Western blot analysis; settings: dose 10-25 µM
PC-3 [22] = assay: Cytotoxicity against human PC-3 cells assessed as inhibition of cell growth after 48 hrs by SRB assay; assay type: functional, cell-based; settings: PC-3, 48 h; in short: as §6
HT-29 [23] = assay: Cytotoxicity against human HT-29 cells assessed as inhibition of cell growth after 48 hrs by SRB assay; assay type: functional, cell-based; settings: HT-29, 48 h; in short: as §6
MCF7 [24] = assay: Inhibition of colony formation in human MCF7 cells assessed as decrease in colonies incubated for 14 days by crystal violet staining based clonogenic assay; assay type: functional, cell-based; settings: time 14.0 day
In short: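 MCF-7 cells seeded at 5 × 10² per well were allowed to attach for 24 h. Compound was then applied at increasing concentrations, with medium and compound renewed every 2 days for 14 days. Colonies were fixed in 75% methanol/25% acetic acid for 30 min, stained with 0.5% crystal violet for 30 min, and counted.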

SMILES | viability at 100 µM (MCF7 [2]) | viability at 100 µM (PC-3 [6]) | viability at 100 µM (HT-29 [15]) | also measured
CCOc1cc(NS(=O)(=O)c2ccc([N+](=O)[O-])cc2)ccc1NS(C)(=O)=O | 119% | 65.7% | 118% | inhibition at 20 µM (RAW264.7 [1]): 40.7%; Activity (THP-1 [3]): 44%; Activity (THP-1 [4]): 77%; inhibition at 10 µM [5]: 21%; inhibition at 20 µM [7]: 46%; inhibition at 20 µM [8]: 39%; inhibition at 50 µM (RAW264.7 [9]): 68%; inhibition [10]: 88%; Activity (THP-1 [11]): 47%; Activity (THP-1 [12]): 60%; inhibition at 50 µM [13]: 22%; inhibition at 50 µM [14]: 22%
CC(C)Oc1cc(NS(=O)(=O)c2ccc([N+](=O)[O-])cc2)ccc1NS(C)(=O)=O | 57.9% | 91.4% | 75.4% | –
CC(C)Oc1cc(NC(=O)c2ccc(F)cc2)ccc1NS(C)(=O)=O | 110% | 79.4% | 49.6% | inhibition at 20 µM (RAW264.7 [1]): 43%; Activity (THP-1 [3]): 68%; Activity (THP-1 [4]): 67%; inhibition at 10 µM [5]: 27.2%; inhibition at 20 µM [16]: 40%; inhibition at 20 µM [7]: 44%; inhibition at 20 µM [8]: 45%; inhibition (RAW264.7 [17]): Active; inhibition at 50 µM (RAW264.7 [9]): 46.4%; inhibition [10]: 72.8%; Activity (THP-1 [11]): 53%; Activity (THP-1 [12]): 61%; inhibition at 50 µM [13]: 51%; inhibition at 50 µM [14]: 57%
CS(=O)(=O)Nc1ccc(NC(=O)c2ccc(C(N)=O)cc2)cc1Oc1ccccc1 | 53.1% | 88.7% | 64.4% | –
CS(=O)(=O)Nc1ccc(NC(=O)c2ccc(F)cc2)cc1Oc1ccccc1 | 22.2% | 24.8% | 33.1% | IC50 (HUVEC): > 200000 nM; Activity (MCF7 [18]): Active; IC50 (MCF7 [19]): 11.3 µM; Activity (MCF7 [20]): Dose-Dependent Effect; Activity (MCF7 [21]): Active; IC50 (PC-3 [22]): > 100 µM; IC50 (HT-29 [23]): 9.24 µM; inhibition (MCF7 [24]): Dose-Dependent Effect
CCOc1cc(NC(=O)c2cccc([N+](=O)[O-])c2)ccc1NS(C)(=O)=O | 90.8% | 90.2% | 70.4% | –
CCOc1cc(NS(=O)(=O)c2ccccc2[N+](=O)[O-])ccc1NS(C)(=O)=O | 139% | 77.9% | 133% | –
COc1cccc2c1C(=O)c1c(O)c3c(c(O)c1C2=O)C[C@@](O)(C(=O)CO)C[C@@H]3O[C@H]1C[C@H](N)[C@H](O)[C@H](C)O1 [DOXORUBICIN] | 14.1% | 11.8% | 21% | IC50 (HUVEC): 100 nM; IC50 (MCF7 [19]): 0.16 µM; IC50 (PC-3 [22]): 16.9 µM; IC50 (HT-29 [23]): 0.15 µM
CCOc1cc(NC(=O)c2ccccc2[N+](=O)[O-])ccc1NS(C)(=O)=O | 122% | 100% | 112% | –
CC(C)Oc1cc(NC(=O)c2ccc([N+](=O)[O-])cc2)ccc1NS(C)(=O)=O | 101% | 81% | 124% | –
CC(C)Oc1cc(NS(=O)(=O)c2ccc(F)cc2)ccc1NS(C)(=O)=O | 130% | 75.5% | 92.9% | –
COc1ccc(S(=O)(=O)Nc2ccc(NS(C)(=O)=O)c(OC(C)C)c2)cc1 | 130% | 68.6% | 102% | –
CC(C)Oc1cc(NC(=O)c2ccc(C(N)=O)cc2)ccc1NS(C)(=O)=O | 61.9% | 49.8% | 79.4% | –
COc1ccc(C(=O)Nc2ccc(NS(C)(=O)=O)c(OC(C)C)c2)cc1 | 153% | 65.8% | 67.9% | –
CCOc1cc(NC(=O)c2ccc([N+](=O)[O-])cc2)ccc1NS(C)(=O)=O | 116% | 84.8% | 114% | –
CCOc1cc(NC(=O)c2ccc(F)cc2)ccc1NS(C)(=O)=O | 64.4% | 90% | 80.1% | –
CCOc1cc(NS(=O)(=O)c2cccc([N+](=O)[O-])c2)ccc1NS(C)(=O)=O | 127% | 75.5% | 116% | –
COc1ccc(C(=O)Nc2ccc(NS(C)(=O)=O)c(OC(C)C)c2)c([N+](=O)[O-])c1 | 63.5% | 94.2% | 111% | –
